This note sets out measurements from ChEMBL document CHEMBL4732167, “Structure based design, synthesis, and biological evaluation of imidazole derivatives targeting dihydropteroate synthase enzyme” (Bioorg Med Chem Lett, 2021).

One may read the MIC as the lowest concentration found to suppress growth. For orientation: MFC means the smallest concentration meeting the test's criterion for killing the fungus. What is called IC50 is the concentration at which inhibition is half-maximal.

Experiment [1] deals with Staphylococcus aureus. Kind of experiment: Antibacterial activity against Staphylococcus aureus MTCC 96 assessed as bacterial growth inhibition. The experiment is classed as functional.
For another experiment, the system named is Escherichia coli. Kind of experiment: Antibacterial activity against Escherichia coli MTCC 443 assessed as bacterial growth inhibition. The experiment is classed as functional.
The next experiment relates to Pseudomonas aeruginosa. The experiment in a line: Antibacterial activity against Pseudomonas aeruginosa MTCC 1688 assessed as bacterial growth inhibition. The experiment is classed as functional.
In the next experiment the test system is Aspergillus niger. Kind of experiment: Antifungal activity against Aspergillus niger MTCC 282 assessed as fungal growth inhibition. The experiment is classed as functional.
For the next experiment, the system named is Candida albicans. Kind of experiment: Antifungal activity against Candida albicans MTCC 227 assessed as fungal growth inhibition. The experiment is classed as functional.
A further experiment relates to Streptococcus pyogenes. The experiment in a line: Antibacterial activity against Streptococcus pyogenes MTCC 442 assessed as bacterial growth inhibition. The experiment is classed as functional.
A further experiment deals with Aspergillus clavatus. Kind of experiment: Antifungal activity against Aspergillus clavatus MTCC 1323 assessed as fungal growth inhibition. Format: functional.
The test system of experiment [2] is Mycobacterium tuberculosis. The experiment in a line: Antibacterial activity against Mycobacterium tuberculosis H37Rv assessed as bacterial growth inhibition. Format: functional.
For a further experiment, the system named is Plasmodium falciparum. The experiment in a line: Antimalarial activity against Plasmodium falciparum assessed as parasite growth inhibition. Format: functional, organism-based.
The subject of a further experiment is Bacteria. The experiment in a line: Antibacterial activity against ESBL-producing bacteria assessed as bacterial growth inhibition. The experiment is classed as functional. The method in brief:
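Values are minimum inhibitory concentrations (MIC) in µg/mL, determined at an outside microbiology laboratory.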

For another experiment, the system named is Enterococcus. Kind of experiment: Antibacterial activity against vancomycin-resistant Enterococcus assessed as inhibition of bacterial growth. Format: functional. The method in brief:
(§1)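 Growth inhibition of the drug-resistant strain was read out as the minimum inhibitory concentration (MIC), reported in µg/mL. The same protocol was also run on an ESBL strain.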

In experiment [3] the test system is Staphylococcus aureus. Kind of experiment: Antibacterial activity against methicillin-resistant Staphylococcus aureus assessed as inhibition of bacterial growth. The experiment is classed as functional. The method in brief: as §1
Experiment [4] in a line: Antioxidant activity assessed as DPPH radical scavenging activity at 25 ug/ml (reference value: 22 to 40.2 %). Format: functional. The settings on record: dose 25.0 µg/ml. The method in brief:
(§2)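 DPPH radical scavenging was measured at 0, 25, 50, 75 and 100 µg/ml of each compound. Ascorbic acid was the reference.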
In general terms: DPPH is a stable violet radical that fades when it is reduced.

A short description of experiment [5]: Antioxidant activity assessed as DPPH radical scavenging activity at 50 ug/ml (reference value: 22 to 40.2 %). The settings on record: dose 50.0 µg/ml. Format: functional. The method in brief:
as §2

Experiment [6] is described as follows: Antioxidant activity assessed as DPPH radical scavenging activity at 75 ug/ml (reference value: 22 to 40.2 %). The experiment is classed as functional. Particulars: dose 75.0 µg/ml. In a few lines:
as §2

Experiment [7] is described as follows: Antioxidant activity assessed as DPPH radical scavenging activity at 100 ug/ml (reference value: 22 to 40.2 %). The experiment is classed as functional. The settings on record: dose 100.0 µg/ml. The method in brief:
as §2

The nature of experiment [8]: Antioxidant activity assessed as nitric oxide radical scavenging activity at 25 ug/ml (reference value: 25.8 to 41.6 %). Format: functional. Particulars: dose 25.0 µg/ml. In a few lines: (§3)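 Nitric oxide radical scavenging was tested at 0, 25, 50, 75 and 100 µg/ml of compound.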
Experiment [9] in a line: Antioxidant activity assessed as nitric oxide radical scavenging activity at 50 ug/ml (reference value: 25.8 to 41.6 %). Format: functional. Particulars: dose 50.0 µg/ml. The method in brief:
as §3

The nature of experiment [10]: Antioxidant activity assessed as nitric oxide radical scavenging activity at 75 ug/ml (reference value: 25.8 to 41.6 %). The experiment is classed as functional. The settings on record: dose 75.0 µg/ml. The method in brief: as §3
A short description of experiment [11]: Antioxidant activity assessed as nitric oxide radical scavenging activity at 100 ug/ml (reference value: 25.8 to 41.6 %). The experiment is classed as functional. The settings on record: dose 100.0 µg/ml. In a few lines: as §3
Experiment [12] can be described thus: Antioxidant activity assessed as hydrogen peroxide radical scavenging activity at 25 ug/ml (reference value: 23.6 to 43.1 %). The experiment is classed as functional. Particulars: dose 25.0 µg/ml. The method in brief: (§4)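 Hydrogen peroxide scavenging was measured across a compound series of 0, 25, 50, 75 and 100 µg/ml.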
Experiment [13] is described as follows: Antioxidant activity assessed as hydrogen peroxide radical scavenging activity at 50 ug/ml (reference value: 23.6 to 43.1 %). The experiment is classed as functional. The settings on record: dose 50.0 µg/ml. The method in brief:
as §4

Experiment [14] is described as follows: Antioxidant activity assessed as hydrogen peroxide radical scavenging activity at 75 ug/ml (reference value: 23.6 to 43.1 %). Format: functional. The settings on record: dose 75.0 µg/ml. In a few lines:
as §4

Experiment [15] can be described thus: Antioxidant activity assessed as hydrogen peroxide radical scavenging activity at 100 ug/ml (reference value: 23.6 to 43.1 %). Particulars: dose 100.0 µg/ml. Format: functional. In a few lines:
as §4

In brackets after ≈: the same amount, converted by molar mass. Where only a bound is given, the exact number is not on record here.

For `CC(=O)c1c(C)nc(SCC(=O)Nc2ccc(OCc3ccccc3)cc2)n1-c1ccc(F)cc1`, the MIC with Staphylococcus aureus [1] is 500 µg/mL (≈ 1020 µM); in the experiment with Escherichia coli, 100 µg/mL (≈ 204 µM); in the experiment with Pseudomonas aeruginosa, 125 µg/mL (≈ 255 µM); with Streptococcus pyogenes, 250 µg/mL (≈ 511 µM); in experiment [2], 62.5 µg/mL (≈ 128 µM); with Bacteria, 125 µg/mL (≈ 255 µM). In addition, the values for the MIC in the experiment with Enterococcus and in the experiment with Staphylococcus aureus [3] were 250 µg/mL (≈ 511 µM) and 1000 µg/mL (≈ 2040 µM), respectively. Also, the results for the MFC in the experiment on Aspergillus niger, in the experiment with Candida albicans and in the experiment with Aspergillus clavatus were over 1000 µg/mL, 1000 µg/mL (≈ 2040 µM) and over 1000 µg/mL, respectively. In the experiment on Plasmodium falciparum, the IC50 worked out at 0.45 µg/mL (≈ 0.919 µM). In addition, the Activity stood at 46.8% in experiment [4]; 56.2% in experiment [5]; 62.3% in experiment [6]; 84.7% in [7]; 45.7% in experiment [8]; 60.8% in experiment [9]. Besides, the Activity in experiment [10] was found to be 72.4%; in [11], 85.9%; in experiment [12], 47.4%; in [13] it was 63.7%; in experiment [14] it was 84%; in experiment [15], 91.8%.
On to `COc1ccc(-n2c(SCC(=O)Nc3ccc(OC(=O)c4ccco4)cc3)nc(C)c2C(C)=O)cc1`, for which the minimum inhibitory concentration (MIC) in the experiment with Staphylococcus aureus [1] amounted to 250 µg/mL (≈ 495 µM); with Escherichia coli, 125 µg/mL (≈ 247 µM); in the experiment with Pseudomonas aeruginosa, 100 µg/mL (≈ 198 µM); with Streptococcus pyogenes it was 125 µg/mL (≈ 247 µM); in [2], 62.5 µg/mL (≈ 124 µM); with Bacteria it was 500 µg/mL (≈ 989 µM). In addition, the MIC in the experiment with Enterococcus is 250 µg/mL (≈ 495 µM); in the experiment with Staphylococcus aureus [3] it was 500 µg/mL (≈ 989 µM). Also, the MFC in the experiment with Aspergillus niger is over 1000 µg/mL; in the experiment with Candida albicans, 250 µg/mL (≈ 495 µM); in the experiment on Aspergillus clavatus, over 1000 µg/mL. In the experiment on Plasmodium falciparum, the IC50 was 0.78 µg/mL (≈ 1.54 µM). Further, the Activity in experiment [4] came to 32.5%; in [5], 47.1%; in [6], 66.2%; in experiment [7], 85.2%; in experiment [8] it was 37.7%; in [9], 59.3%. Also, the Activity in [10] was found to be 78.9%; in experiment [11], 84.5%; in experiment [12] it was 59.3%; in experiment [13] it was 69.9%; in experiment [14], 81%; in experiment [15], 90%.
For `COc1ccc(COc2ccc(NC(=O)CSc3nc(C)c(C(C)=O)n3-c3ccc(Br)cc3)cc2)cc1`, the MIC was 250 µg/mL (≈ 431 µM) with Staphylococcus aureus [1]; 125 µg/mL (≈ 215 µM) in the experiment with Escherichia coli; 50 µg/mL (≈ 86.1 µM) with Pseudomonas aeruginosa; 125 µg/mL (≈ 215 µM) with Streptococcus pyogenes; 250 µg/mL (≈ 431 µM) in experiment [2]; 250 µg/mL (≈ 431 µM) in the experiment with Bacteria. The figures for the MIC in the experiment on Enterococcus and in the experiment with Staphylococcus aureus [3] were 250 µg/mL (≈ 431 µM) and 500 µg/mL (≈ 861 µM), respectively. Moreover, the minimal fungicidal concentration (MFC) is over 1000 µg/mL in the experiment with Aspergillus niger, 500 µg/mL (≈ 861 µM) with Candida albicans and 1000 µg/mL (≈ 1720 µM) in the experiment with Aspergillus clavatus. For the same compound, the IC50 in the experiment with Plasmodium falciparum was found to be 1.25 µg/mL (≈ 2.15 µM). The Activity in experiment [4] turned out to be 34.8%; in experiment [5], 41.3%; in experiment [6] it was 59.7%; in experiment [7], 73.2%; in experiment [8], 51.7%; in experiment [9] it was 65.4%. Further, the Activity in [10] stood at 75.3%; in experiment [11], 84.3%; in [12] it was 47%; in [13], 60.7%; in experiment [14] it was 71%; in experiment [15], 84.3%.
Turning to `CC(=O)c1c(C)nc(SCC(=O)Nc2ccc(OCc3ccccc3)cc2)n1-c1ccccc1`, the MIC with Staphylococcus aureus [1] was 25 µg/mL (≈ 53 µM); in the experiment with Escherichia coli it was 125 µg/mL (≈ 265 µM); with Pseudomonas aeruginosa, 50 µg/mL (≈ 106 µM); in the experiment on Streptococcus pyogenes, 125 µg/mL (≈ 265 µM); in [2], 500 µg/mL (≈ 1060 µM); in the experiment on Bacteria it was 250 µg/mL (≈ 530 µM). The MIC is 500 µg/mL (≈ 1060 µM) in the experiment on Enterococcus and 100 µg/mL (≈ 212 µM) in the experiment on Staphylococcus aureus [3]. In addition, the MFC in the experiment on Aspergillus niger stood at 1000 µg/mL (≈ 2120 µM); in the experiment on Candida albicans, 500 µg/mL (≈ 1060 µM); in the experiment on Aspergillus clavatus it was 1000 µg/mL (≈ 2120 µM). Moreover, the IC50 in the experiment on Plasmodium falciparum is 0.93 µg/mL (≈ 1.97 µM). In addition, the Activity in experiment [4] is 36.4%; in experiment [5], 48.6%; in experiment [6], 60%; in experiment [7], 84.3%; in [8], 48.3%; in experiment [9] it was 64.2%. Also, the Activity in [10] is 80.3%; in [11], 87.4%; in experiment [12] it was 43.8%; in experiment [13], 58%; in experiment [14], 69.4%; in [15] it was 81.9%.
